Source: PubChem (Broad Institute)
Compounds with a hit are over-represented: about 5.9% of the library has one in this group of screens.
GASC1 inh – inhibitors of human demethylase GASC-1 KDM4C; 96,000 compounds, 0.15% hits; Q9H3R0; GST-KDM4C 2-372, H3K9me3 peptide, LANCE TR-FRET; inhibition, % at 12.5 µM;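 active = mean replicate inhibition above about 25%, with at least 55% of replicates also reaching it, limit read from the data, passing the limit was not always enough; inconclusive = only one of those two conditions met; inactive = neither condition met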
Target sequence (Q9H3R0 2-372 limits assumed): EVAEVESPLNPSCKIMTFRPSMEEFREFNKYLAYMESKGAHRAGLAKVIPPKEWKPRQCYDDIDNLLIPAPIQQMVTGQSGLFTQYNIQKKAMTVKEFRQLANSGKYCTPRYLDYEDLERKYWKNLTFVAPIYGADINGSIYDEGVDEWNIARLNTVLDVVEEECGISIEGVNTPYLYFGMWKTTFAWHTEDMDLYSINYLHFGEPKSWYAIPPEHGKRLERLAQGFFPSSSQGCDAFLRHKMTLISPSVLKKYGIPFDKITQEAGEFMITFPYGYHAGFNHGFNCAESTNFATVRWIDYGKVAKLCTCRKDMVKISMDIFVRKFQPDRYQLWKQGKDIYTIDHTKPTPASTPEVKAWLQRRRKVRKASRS
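Material: N-terminal GST-fused human GASC-1 (KDM4C) fragment, residues 2-372. Input: 10 nM enzyme. Incubation: enzyme reaction 30 min, then detection 60 min, both room temperature. Doses: one test concentration per compound. Read-out basis: inhibition from TR-FRET ratio decrease. Detection: LANCE TR-FRET, excitation 340 nm, emissions 618 and 671 nm.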
Pf Dd2 growth – P. falciparum Dd2 growth inhibition. 94,000 compounds, 2.3% hits. SYBR Green, 72 h; stronger effect = lower value. activity change, % at 10 µM; in the data active = activity change below about -80%; inconclusive = no clear call, values can overlap the other calls
T cruzi growth-1 – inhibitors of T. cruzi proliferation | T. cruzi beta-gal in NIH3T3, GalScreen luminescence, 90 h | inhibition, % at 8.34 µM | 77,000 compounds, 5.9% hits;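 active = mean inhibition above about 93%, with at least 55% of replicates each passing it, limit read from the data, passing the limit was not always enough; inconclusive = only one of those two conditions holds; inactive = neither condition holds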
IDH1 mut inh – blocks human IDH1 R132H reductase activity | O75874 | diaphorase/resazurin fluorescence, 60 min | inhibition, % at 10 µM | 70,000 compounds, 0.18% hits | AID 624101; in the data active = inhibition above about 34%; inconclusive = no clear call, values can overlap the other calls; inactive = below about 11%;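 also: 0% = DMSO and 100% = no enzyme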
T cruzi growth-2 – Trypanosoma cruzi proliferation inhibition. shares compounds with T cruzi growth-1. T. cruzi beta-gal in NIH3T3, GalScreen luminescence, 90 h. inhibition, % at 8.35 µM. 5,600 compounds, 72% hits;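 active = mean replicate inhibition above about 95% and at least 55% of replicates individually reaching it, limit read from the data; inconclusive = only one of the two criteria is met; inactive = neither criterion is met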
T cruzi growth-3 – inhibitors of T. cruzi proliferation; shares compounds with T cruzi growth-1; T. cruzi beta-gal in NIH3T3, GalScreen luminescence, 90 h; inhibition, % at 2.09 µM; 5,600 compounds, 21% hits;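 active = mean inhibition above about 95%, with at least 55% of replicates also reaching it, limit read from the data; inconclusive = meets just one of the two conditions; inactive = meets neither condition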;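 also: plate controls were neutral control median for no effect and positive control median for full effect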
3T3 cytotox – cytotoxicity in mouse NIH/3T3 fibroblasts. shares compounds with T cruzi growth-1. NIH/3T3 viability, CellTiter-Glo ATP luminescence, 90 h. cytotoxicity (signal decrease), % at 8.35 µM. 5,600 compounds, 14% hits;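 active = mean signal decrease across replicates above about 35% based on untreated-well scatter, with enough replicates individually passing, limit read from the data; inconclusive = no rule stated though some were filed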;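 also: 0% = median of neutral control wells and 100% = median of positive control wells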
3T3 cytotox 2 – kills mouse NIH/3T3 fibroblasts | shares compounds with T cruzi growth-1 | NIH/3T3 viability, CellTiter-Glo ATP luminescence, 90 h | inhibition, % at 24.9 µM | 5,600 compounds, 56% hits;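 active = mean loss of cell viability signal at or above a set limit, and enough replicates individually reaching it; inconclusive = meets only the mean limit or only the replicate share; inactive = meets neither condition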;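 also: 0% = median of neutral control wells and 100% = median of positive control wells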
Active calls of the source: *; ? = inconclusive; nt = not tested or not shown; ! = not confirmed by another sample.

SMILES	GASC1 inh	Pf Dd2 growth	T cruzi growth-1	IDH1 mut inh	T cruzi growth-2	T cruzi growth-3	3T3 cytotox	3T3 cytotox 2
OC[C@@H]1Nc2ccc(-c3ccc(F)cc3)cc2[C@H]2[C@@H]1CCN2Cc1ccc(F)cc1	0	-68	44	nt	nt	nt	nt	nt
COc1ccccc1S(=O)(=O)N(C)C[C@H]1Oc2cc(/C=C/c3ccccc3)ccc2S(=O)(=O)N([C@@H](C)CO)C[C@H]1C	1	-52	129*	0	101*	?	40*	34*
C[C@H](CO)N1C[C@H](C)[C@H](CN(C)C(=O)Nc2ccc3c(c2)OCO3)OCCCC[C@H](C)Oc2ccc(NS(=O)(=O)c3ccccc3)cc2C1=O	0	-35	101*	-2	107*	40	6	-5
CN(C)C(=O)c1ccc(-c2ccc3c(c2)[C@@H]2[C@@H](CCN2C(=O)Cc2ccccn2)[C@@H](CO)N3C)cc1	2	-71	93	nt	nt	nt	nt	nt
CCOC(=O)c1c(NC(=O)CN2C(=O)c3ccccc3C2=O)sc(C)c1-c1ccccc1	nt	nt	nt	0	nt	nt	nt	nt
C[C@@H]1CN([C@H](C)CO)S(=O)(=O)c2ccc(C#Cc3ccccc3)cc2O[C@H]1CN(C)C(=O)Cc1ccccn1	0	?	?	0	100*	24	24	85*
C[C@H]1CN([C@@H](C)CO)C(=O)c2cccc(NC(=O)NC3CCCCC3)c2O[C@H]1CN(C)Cc1ccc(C(=O)Nc2ccccc2N)cc1	1	-74	?	nt	101*	?	-16	?
C[C@H](CO)N1C[C@H](C)[C@@H](CN(C)C(=O)Nc2ccc(C(F)(F)F)cc2)OCCCC[C@H](C)Oc2ccc(NC(=O)CCC(F)(F)F)cc2C1=O	-1	-52	101*	nt	108*	89	-8	24
CC=Cc1ccc2n(c1=O)C[C@@H]1[C@@H](CO)[C@H](C(=O)NCC)N(Cc3nccs3)[C@H]21 (mixture of isomers)	10	2	-1	nt	nt	nt	nt	nt
C[C@H](CO)N1C[C@H](C)[C@H](CN(C)S(=O)(=O)c2cccs2)Oc2ncc(-c3cccc(F)c3)cc2C1=O	-1	-43	63	1	nt	nt	nt	nt
COCC#Cc1ccc2c(c1)O[C@H](CN(C)S(=O)(=O)c1cccc(F)c1)[C@@H](C)CN([C@H](C)CO)S2(=O)=O	-1	-70	?	0	70	10	20	69*
C[C@H](CO)N1C[C@H](C)[C@@H](CN(C)C(=O)Nc2ccc3c(c2)OCO3)Oc2cc(C#Cc3ccncc3)ccc2S1(=O)=O	1	-56	82	0	nt	nt	nt	nt
C[C@H]1CN([C@@H](C)CO)S(=O)(=O)c2ccc(-c3ccncc3)cc2O[C@@H]1CN(C)C(=O)Nc1ccc(F)cc1	25	-13	105*	59*	102*	89	15	?
C[C@@H]1CCCCO[C@@H](CN(C)C(=O)Nc2ccc(C(F)(F)F)cc2)[C@@H](C)CN([C@H](C)CO)C(=O)c2cc(NC(=O)Cc3ccccc3)ccc2O1	-2	-5	?	nt	108*	35	6	19
COC(=O)N(C)C[C@H]1OCc2cn(nn2)CCCC(=O)N([C@@H](C)CO)C[C@H]1C	1	-6	?	-2	25	4	21	?
CCCNC(=O)[C@@H]1[C@@H](CO)[C@@H]2Cn3c(ccc(C4=CCCC4)c3=O)[C@@H]2N1C(=O)c1cnccn1	-1	-7	97*	nt	22	0	-22	-3
COc1ccc(S(=O)(=O)Nc2ccc3c(c2)C(=O)N([C@@H](C)CO)C[C@@H](C)[C@@H](CN(C)S(=O)(=O)c2ccc(C)cc2)OCCCC[C@H](C)O3)cc1	0	-79	nt	3	nt	nt	nt	nt
Cn1cnc(S(=O)(=O)N[C@H]2C=C[C@H](CC(=O)NCC3CC3)O[C@@H]2CO)c1	-1	-20	-17	0	nt	nt	nt	nt
O=C(Nc1ccccc1)[C@H]1[C@H](CO)[C@H]2Cn3c(cccc3=O)[C@H]2N1Cc1ccccc1Cl	1	-3	74	nt	nt	nt	nt	nt
O=C(Nc1ccccc1F)N1CCCCN2[C@@H](CO)[C@H](c3ccc(-c4cccnc4)cc3)[C@@H]2C1	0	10	102*	nt	106*	40	-10	34*
C[C@@H]1CN([C@H](C)CO)C(=O)c2c(c3ccccc3n2C)-c2ccccc2CO[C@@H]1CN(C)S(=O)(=O)c1ccc(C#N)cc1	1	-39	-12	1	nt	nt	nt	nt
O=C(Nc1ccccc1F)N1CCCCN2[C@H](CO)[C@H](c3ccc(C#Cc4cccnc4)cc3)[C@@H]2C1	0	?	107*	nt	110*	78	43*	?
N#Cc1cccc(-c2ccc([C@@H]3[C@@H]4CN(S(=O)(=O)c5ccc(-c6ccccc6)cc5)C[C@H]3N4)cc2)c1	-59	-72	nt	nt	nt	nt	nt	nt
C[C@H](CO)N1C[C@H](C)[C@H](CN(C)Cc2ccc(-c3ccccc3)cc2)Oc2c(NS(=O)(=O)c3cccs3)cccc2C1=O	0	-19	97*	0	87	30	15	13
C[C@@H]1CN([C@H](C)CO)C(=O)c2cc(C#Cc3ccccc3F)cnc2O[C@@H]1CN(C)S(=O)(=O)c1ccccc1F	-2	-40	106*!	0	107*	69	55*	54*
SMILES	GASC1 inh	Pf Dd2 growth	T cruzi growth-1	IDH1 mut inh	T cruzi growth-2	T cruzi growth-3	3T3 cytotox	3T3 cytotox 2
CC(C)N(C[C@@H]1N[C@@H](CO)[C@H]1c1ccccc1)C(=O)CN1CCOCC1	-2	2	37	nt	nt	nt	nt	nt
C[C@H](CO)N1C[C@H](C)[C@@H](CN(C)Cc2ccccc2F)Oc2ncc(/C=C/c3ccccc3)cc2C1=O	0	-45	120*	0	108*	87	-22	104*
N#C[C@@H]1[C@@H](c2ccc(C#CCC3CCCC3)cc2)[C@H](CO)N1C(=O)c1ccccn1	0	-24	97*	nt	?	112*	-1	107*
Cc1noc(C)c1NC(=O)N(C)C[C@H]1Oc2ncc(C#CC3CC3)cc2C(=O)N([C@@H](C)CO)C[C@H]1C	1	4	-1	nt	nt	nt	nt	nt
C[C@H]1CN([C@@H](C)CO)C(=O)c2cc(C3=CCCCC3)cnc2O[C@H]1CN(C)Cc1cccc(F)c1	-1	-4	110*	0	105*	6	22	35*
C[C@@H]1CN([C@H](C)CO)C(=O)c2c(c3ccccc3n2C)-c2ccccc2CO[C@H]1CN(C)S(=O)(=O)c1ccsc1	-5	-86*	107*	-2	105*	63	-28	2
